# PABP1 MLLE inh: inhibitors of microRNA-mediated deadenylation, human PABP1 MLLE binding. P11940. GST-MLLE / FITC-PAM2 fluorescence polarization. inhibition, % at 20 µM. actives 0.36% (n = 360,000); in the data active = inhibition above about 35%, passing the limit was not always enough;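 note: plate controls were DMSO wells with GST-MLLE for no effect and wells lacking GST-MLLE protein for full effect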
# PABP FP inh: PABP-poly(A) binding inhibition; actives 1% (n = 290,000); AID 2014; PABP-poly(A) RNA binding, fluorescence polarization; inhibition, % at 35 µM; P11940;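 note: calls also rest on retests at 20 µM and on dose response follow-up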
# ZTA DNA inh: blocks Epstein-Barr virus ZTA, an EBNA-1 counter-screen | P03206 | ZTA-DNA binding, fluorescence polarization | inhibition, % at 11 µM | actives 0.15% (n = 320,000); in the data active = inhibition above about 33%
# Target sequence (P03206 whole entry, looked up): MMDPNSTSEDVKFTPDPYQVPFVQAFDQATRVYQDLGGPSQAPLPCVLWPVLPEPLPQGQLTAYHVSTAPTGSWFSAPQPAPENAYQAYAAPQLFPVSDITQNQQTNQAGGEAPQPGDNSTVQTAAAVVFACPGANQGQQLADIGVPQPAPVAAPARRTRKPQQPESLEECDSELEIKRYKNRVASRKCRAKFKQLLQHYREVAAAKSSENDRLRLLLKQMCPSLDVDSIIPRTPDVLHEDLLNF
# NS3 helicase inh: HCV NS3 helicase inhibition. AID 1800. NS3 helicase DNA unwinding, Cy5 molecular beacon fluorescence. inhibition, % at 10.9 µM. actives 0.56% (n = 290,000);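 active = inhibition above the mean of all tested compounds plus 3 SD, set per campaign, cut at about 35% in these data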;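 note: 0% = DMSO wells and 100% = thioflavine S control wells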
#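 System: HCV NS3 helicase fragment; control set: DMSO and thioflavine S; technique: Cy5 fluorescence at 0 and 60 min, beacon hairpin quenching; reagent: beacon DNA duplex substrate plus ATP; replicates: singlicate; schedule: 1 h reaction at 25 °C, ATP-initiated; medium: MOPS buffer pH 6.5 with MgCl2, DTT, Tween20, BSA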
# EBNA-1 inh: blocks EBNA-1 binding to DNA; EBNA-1 DNA binding, fluorescence polarization; inhibition, % at 14.8 µM; actives 0.34% (n = 300,000); AID 1950; in the data active = inhibition above about 28%
# eIF4H FP inh: inhibitors of RNA binding by human eIF4H. inhibition, % at 35 µM. eIF4H fluorescence polarization binding assay. actives 0.94% (n = 290,000). Q15056;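 note: calls also rest on retests at 20 µM and on dose response follow-up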
# EBNA-1 confirm: EBNA-1 (EBV) inhibition, confirmation; shares compounds with EBNA-1 inh; Recombinant EBNA-1 DBD, Cy5-DNA fluorescence polarization; inhibition, % at 14.8 µM; actives 35% (n = 830);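 active = mean inhibition across replicates above a set limit taken from the earlier primary screen, cut at about 28% in these data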;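 note: plate controls were EBNA-1 protein with DMSO for no effect and wells lacking EBNA-1 for full effect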
# ZTA DNA inh trip: ZTA (EBV) inhibition, triplicate counter-screen. inhibition, % at 11.1 µM. 830 tested, under 10 active. Zta-ZRE DNA binding, Cy5 fluorescence polarization. shares compounds with EBNA-1 inh;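 active = mean inhibition over triplicates above a set limit taken from the primary EBNA-1 screen, cut at about 37% in these data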;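 note: purified full length Zta protein with Cy5 labeled ZRE DNA probe; 0% = Zta with DMSO and 100% = wells lacking Zta protein; inhibitors lower polarization by freeing the labeled DNA probe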
# * marks the source's active call; other numbers are inactive results; nt = not tested or not shown; + = active, no number. Most compounds without a hit are left out; they make up all but 2.1% or so of the library. Unless noted, the rule behind the calls is not given here.
SMILES,PABP1 MLLE inh,PABP FP inh,ZTA DNA inh,NS3 helicase inh,EBNA-1 inh,eIF4H FP inh,EBNA-1 confirm,ZTA DNA inh trip
CCOC(=O)c1cnc(SCc2cccc3ccccc23)nc1N,-5,-1,0,-3,105*,-2,6,14
COc1cc(C)ccc1OCc1cc(C(=O)N2CCC(c3ccc(F)cc3)C2)no1 (configuration not stated),1,10,-1,-12,31*,-12,2,15
Cc1cc(C(=O)Nc2ccc(C)c(C)c2)n(-c2ccccc2)n1,7,4,12,-11,-11,7,nt,nt
NNc1ncnc2scc(-c3ccc(Cl)cc3)c12,-4,0,-6,-11,-12,-9,nt,nt
COC(=O)c1ccc(COC(=O)CNC(=O)c2ccc(OC)cc2)cc1,11,nt,nt,nt,nt,nt,nt,nt
Cc1ccc(C(=O)COC(=O)CNC(=O)CN2C(=O)c3ccccc3C2=O)cc1,5,14,4,-4,33*,-2,28*,-4
CCc1cccc(CC)c1NC(=O)COC(=O)/C(C#N)=C/c1ccc(OC)cc1,-8,-7,20,-2,46*,10,15,7
CCOc1ccc(NC(=O)CC(=O)Nc2ccc(OCC)cc2)cc1,15,11,0,-14,42*,-3,4,-4
CCc1cc(C(=O)NC2CCCc3c2cnn3-c2cccc(C)c2C)n(C)n1 (configuration not stated),nt,10,7,-2,-3,0,nt,nt
COc1ccc(NC(=O)c2cccc(NC(=O)c3ccccc3)c2)cc1,1,-4,-13,-8,68*,0,-5,-4
COc1ccccc1NS(=O)(=O)c1cccc(-n2c(O)c(C=Nc3ccccc3C(=O)O)c3ccccc3c2=O)c1,-3,44,10,27,36*,17,21,6
COc1ccccc1Nc1ncc(C(=O)Nc2ccc(OC)c(OC)c2)c2ccccc12,-9,5,1,18,80*,5,55*,4
COc1ccc(NS(=O)(=O)c2ccc(O)c(NC(=O)c3ccc(S(=O)(=O)N4CCCCCC4)cc3)c2)cc1,-1,3,15,4,28*,-5,3,4
Cc1ccccc1-c1nsc(SCC(=O)Nc2ccc3c(c2)OCO3)n1,2,-11,10,6,31*,-14,18,14
Cc1ccccc1OCC(=O)N/N=C/c1ccc([N+](=O)[O-])o1,7,120,15,35,3,22,nt,nt
CC(C)CC(NC(=O)/C(=C\c1ccco1)NC(=O)c1ccco1)C(=O)O (configuration not stated),-3,14,-20,12,-4,21,nt,nt
CSc1ncccc1C(=O)Nc1cc(Cl)ccc1N1CCOCC1,2,nt,nt,nt,nt,nt,nt,nt
CC(=O)c1cc(C)ccc1OC(=O)c1cccc2nc(C)oc12,20,4,-1,-10,81*,10,-4,-7
Cc1nn(C)c(C(=O)N/N=C/c2ccc(-c3ccccc3)cc2)c1Cl,-3,-6,6,-3,37*,-22,28*,25
COc1cc(C2C(C#N)=C(N)N(c3sc4c(c3C#N)CCCC4)C3=C2C(=O)CC(C)(C)C3)cc(OC)c1OC (configuration not stated),3,-3,18,2,108*,-6,36*,0
O=C(Nc1ccccn1)c1sc2cc([N+](=O)[O-])ccc2c1Cl,23,6,2,10,-4,-10,nt,nt
O=[N+]([O-])c1cc(-c2ccccc2)cc([N+](=O)[O-])c1O,-6,nt,nt,nt,nt,nt,nt,nt
Cc1ccc(NC(=O)c2ccc(NCc3ccco3)c([N+](=O)[O-])c2)cc1Cl,-83,-3,4,-7,9,60,nt,nt
Cc1ccc2cc(CN(CCO)Cc3nnnn3Cc3ccc(F)cc3)c(=O)[nH]c2c1,-3,-5,2,7,0,3,nt,nt
COc1c(Cl)cc(Cl)cc1C(=O)Nc1ccc(NC(=O)c2cccs2)cc1,-2,1,5,-3,1,-5,nt,nt
SMILES,PABP1 MLLE inh,PABP FP inh,ZTA DNA inh,NS3 helicase inh,EBNA-1 inh,eIF4H FP inh,EBNA-1 confirm,ZTA DNA inh trip
COC(=O)c1[nH]c2cccc(OC)c2c1NC(=O)CN(C)CC1OCCO1,-3,-14,12,1,-12,-5,nt,nt
Cc1cccc(N=C2NC(=O)/C(=C/c3cccnc3)S2)c1C,4,2,9,3,5,4,nt,nt
Cc1c(Br)cc(C(=O)O)c(C)c1C,3,7,16,-1,5,6,nt,nt
N#Cc1cnn2c(-c3ccccc3)ccnc12,1,-3,13,-2,0,11,nt,nt
CCC(C)NC(=O)C1CCCN(S(=O)(=O)c2ccc3c(c2)CC(C)N3C(C)=O)C1 (configuration not stated),7,-15,-7,11,-3,6,nt,nt
O=C(N/N=C/c1cccc([N+](=O)[O-])c1)c1cc(-c2ccc3c(c2)OCO3)n[nH]1,0,23,-2,28,62*,22,23,12
O=C(CCC(=O)Nc1ccc(Br)cc1)N/N=C/c1ccc(F)cc1,-2,-2,13,8,34*,10,19,12
COc1ccc(-n2c(SCC(=O)Nc3ccccc3)nnc2-c2ccc(NS(=O)(=O)c3ccc(C)cc3)cc2)cc1,-38,0,-3,-5,71*,-15,28*,1
COc1ccccc1CN1C(=O)[C@@H]2C(CC(N)=O)NC3(C(=O)Nc4c3ccc(Cl)c4C)[C@@H]2C1=O (some centres not stated),-2,0,8,5,28*,-2,49*,-7
Cc1cccc(C)c1NC(=O)C(NC(=O)CN1C(=O)c2ccccc2C1=O)c1ccccc1 (configuration not stated),-4,-5,-4,-2,29*,4,7,6
COc1ccc(OC)c(NC(=O)CS(=O)(=O)Cc2nc(-c3ccccc3C)oc2C)c1,19,-11,1,-8,57*,-7,-12,-2
O=C(O)CCCC(=O)Nc1nncs1,7,-6,10,2,-3,-7,nt,nt
COCCN1Cc2cccc(C(=O)NCCc3ccccc3)c2C1=O,-4,16,8,-5,9,16,nt,nt
CCOc1ncccc1C(=O)OCC(=O)Nc1ccc(C(N)=O)cc1,5,1,-5,0,+,-9,7,11
O=C(NCCc1ccc(F)cc1)c1ccc2c(=O)n3c(nc2c1)CCC3,-4,nt,-12,nt,45*,nt,-4,-5
